According to PubChem BioAssay:
Records with an inconclusive call do not appear.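 Rule for the calls, unless noted: active = cell viability at or below a set limit in both duplicate runs, the limit being the all-compound median minus 4 SD (cut at about 23% in these data, passing the limit was not always enough); inconclusive = no clear call, values can overlap the other calls; inactive = the rest.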

How the values were obtained:
[1] = OD615 S. cerevisiae growth inhibition, permissive medium, pilot counter-assay, permissive growth control for S. cerevisiae lifespan shortening project (AID 705;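 active = growth inhibition above 25% in both replicates, a cutoff set 3 SD above the mean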); conditions: OD615, 24 h, at 10 µM, stronger effect = higher value
How it was run: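 Material: engineered DeaD yeast; compound dosing: one dose 10 µM, DMSO 0.25% final; measure: yeast growth inhibition indicated by reduced 24 h OD615; detection: OD615 turbidity read; incubation: cells pre-grown 4 h, then 24 h compound exposure, 30 °C humidified; medium: permissive synthetic complete medium with raffinose and galactose carbon sources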

[2] = Restrictive medium S. cerevisiae growth inhibition, OD615, pilot screen of yeast lifespan reduction project, restrictive growth control (AID 706;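 active = growth inhibition above a set limit, 3 SD over mean compound inhibition, in both replicates, cut at about 43% in these data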;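 note: modified DeaD lifespan yeast strain shifted to restrictive glucose medium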); conditions: OD615, 48 h, at 10 µM, stronger effect = higher value
How it was run: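 material = engineered S. cerevisiae DeaD strain | medium = glucose-based CSMM-D restrictive medium | times = 4 h pre-incubation, 48 h exposure at 30 °C | technique = OD615 absorbance reading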

[3] = viability gain of MRP-1-high H69AR cells under doxorubicin, pilot screen, MRP-1 activator project, CellTiter-Glo, duplicate (AID 807;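 active = viability increase at or above a cutoff of the median across tested compounds plus 3 SD, cut at about 8.5% in these data, passing the limit was not always enough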;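 note: compound pretreatment 18-22 h then 72 h combined with doxorubicin; 0% = doxorubicin alone and 100% = vehicle without doxorubicin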); conditions: H69AR viability with doxorubicin, CellTiter-Glo luminescence; at 10 µM; stronger effect = higher value
[4] = growth suppression of beta-catenin knockout HCT116, pilot screen, human colon tumor cells (AID 823); conditions: CellTiter-Glo, 60 h, at 10 µM, stronger effect = lower value;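 note: 0% = wells killed by 20 µM Hyamine and 100% = untreated DMSO cell wells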
[5] = growth suppression of PTEN-deleted HCT116, pilot screen, cell-based, HCT116 clonal line, CellTiter-Glo (AID 824;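 active = viability at or below 27.92% in each of two runs, the all-compound median minus 4 SD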;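 note: 0% = 20 µM Hyamine control and 100% = vehicle cell control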); conditions: 60 h, at 10 µM, stronger effect = lower value
[6] = inhibitors of the yeast RAM network, pilot screen, dse1pr::URA3 reporter, 5-FOA selection (AID 869;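 active = inhibition over a set limit, the all-compound mean plus 3 SD, in both replicate runs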;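 note: 0% = DMSO wells with no growth and 100% = 10 µM 1-NA-PP1 with full growth; RAM network block rescues cells from 5-FOA so hits raise OD615 growth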); conditions: S. cerevisiae dse1pr::URA3 5-FOA growth, OD615, 2 d; at 10 µM; stronger effect = higher value; strain carries analog-sensitive mutant Cbk1 kinase
[7] = RAM signaling pathway blockade in yeast – S. cerevisiae, Pdr1DBD-CYC8 efflux-inhibited sensitized strain, primary screen (AID 1298;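 active = RAM network inhibition above 8.4% in each of two replicates, 3 SD over the compound average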;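 note: 0% = DMSO untreated cells without growth and 100% = 10 µM 1-NA-PP1 full growth; higher means more yeast growth rescued from 5-FOA killing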); conditions: S. cerevisiae cbk1-as DSE1-URA3 strain, 5-FOA growth OD615, 2 d; at 50 µM; stronger effect = higher value

O=C(CCn1c(=O)sc2ccccc21)NCCN1CCOCC1
inactive: growth inhibition [1] -3.08% | growth inhibition [2] -14.8% | viability increase [3] -1.01% | viability [4] 101% | viability [5] 106% | inhibition [6] 1.49% | RAM network inhibition [7] 1.56%

COc1ccc(C(=O)NCC23C=CC(O2)C2C(=O)N(Cc4ccccc4)C(=O)C23)cc1 (configuration not stated)
inactive: growth inhibition [1] -5.3% | growth inhibition [2] 13.4% | viability increase [3] -0.77% | viability [4] 85.1% | viability [5] 88.8% | inhibition [6] 2.19% | RAM network inhibition [7] 3.67%

COc1ccc(-n2nnc3c(=O)n(CC(=O)N4CCCc5ccccc54)cnc32)cc1
inactive: growth inhibition [1] -1.22% | growth inhibition [2] -1.47% | viability increase [3] -0.27% | viability [4] 95.2% | viability [5] 91.2% | inhibition [6] 2.3% | RAM network inhibition [7] 1.61%

CCOc1ccc(N(CC(=O)NCCSc2ccccn2)S(C)(=O)=O)cc1
inactive: growth inhibition [1] 0.64% | growth inhibition [2] 2.82% | viability increase [3] -3.63% | viability [4] 97.8% | viability [5] 95.3% | inhibition [6] 0.35% | RAM network inhibition [7] 3.38%

Cn1c2ccccc2c2c(C(=O)O)cn(C3CCCC3)c(=O)c21
inactive: growth inhibition [1] 3.4% | growth inhibition [2] 1.83% | viability increase [3] -3.21% | viability [4] 91.4% | viability [5] 91.7% | inhibition [6] 1.46% | RAM network inhibition [7] 4.9%

O=C(c1c(F)cccc1F)N1CCN(c2cccc(C(F)(F)F)c2)CC1
inactive: growth inhibition [1] -7.33% | growth inhibition [2] -6.87% | viability increase [3] 2.86% | viability [4] 83.8% | viability [5] 82.1% | inhibition [6] 0.955% | RAM network inhibition [7] 4.98%

CCC(=NCCc1ccccc1)C1=C(O)CCC1=O
inactive: growth inhibition [1] 3.04% | growth inhibition [2] -0.44% | viability increase [3] -2.05% | viability [4] 98.3% | viability [5] 98.8% | inhibition [6] 0.325% | RAM network inhibition [7] 2.13%

CCOC(=O)N1CCN(Cc2nc3c(c(=O)n(C)c(=O)n3C)n2CCC(C)C)CC1
inactive: growth inhibition [1] -5% | growth inhibition [2] -10.9% | viability increase [3] -4.73% | viability [4] 97.3% | viability [5] 99.9% | inhibition [6] 0.37% | RAM network inhibition [7] 8.2%

Cn1c(NC(=O)Cc2ccc(F)cc2)cc(=O)n(C)c1=O
inactive: growth inhibition [1] -5.41% | growth inhibition [2] -2.77% | viability increase [3] 3.42% | viability [4] 109% | viability [5] 95.4% | inhibition [6] 1.83% | RAM network inhibition [7] 0.62%

CCc1cc2c(=O)c(-c3nc4ccccc4n3C)c(C(C)C)oc2c(CN2CCN(C)CC2)c1O
inactive: growth inhibition [1] -3.21% | growth inhibition [2] 8.45% | viability increase [3] -0.59% | viability [4] 69.4% | viability [5] 82.8% | inhibition [6] 1.74% | RAM network inhibition [7] 1.64%

COc1ccc(-c2cc3ccccc3n2CC(O)CN2CCN(CCO)CC2)cc1 (configuration not stated)
inactive: growth inhibition [1] -6.33% | growth inhibition [2] -2.77% | viability increase [3] -3.91% | viability [4] 80.3% | viability [5] 86% | inhibition [6] 0.72% | RAM network inhibition [7] 4.23%

CCc1cccc(Nc2cc(C)nc3nc(C)nn23)c1
inactive: growth inhibition [1] -14.3% | growth inhibition [2] -3.76% | viability increase [3] -3.25% | viability [4] 96.7% | viability [5] 88.3% | inhibition [6] 2.72% | RAM network inhibition [7] 2.83%

Cc1cc(C(=O)NCC(c2ccco2)N(C)C)no1 (configuration not stated)
inactive: growth inhibition [1] -3.54% | growth inhibition [2] -10.7% | viability increase [3] -2.83% | viability [4] 98.1% | viability [5] 99.6% | inhibition [6] 1.4% | RAM network inhibition [7] 8.39%

O=C1N(O)C2(C=CCCC2)/C(=N\O)C12CCCCC2 (configuration not stated)
inactive: growth inhibition [1] -11.1% | growth inhibition [2] -1.67% | viability increase [3] -2.64% | viability [4] 90.1% | viability [5] 100% | inhibition [6] -0.15% | RAM network inhibition [7] 1.27%

Nc1nc2n(n1)C(c1ccc(Cl)cc1)CC(c1ccc(F)cc1)N2 (configuration not stated)
inactive: growth inhibition [1] -3.33% | growth inhibition [2] 13% | viability increase [3] 5.31% | viability [4] 92.5% | viability [5] 80.8% | inhibition [6] 0.43% | RAM network inhibition [7] 5.91%

O=C(CSCC(=O)NC1CC1)Nc1ccccc1
inactive: growth inhibition [1] -0.675% | growth inhibition [2] -11.9% | viability increase [3] -1.13% | viability [4] 98.2% | viability [5] 98.7% | inhibition [6] 0.03% | RAM network inhibition [7] -0.72%

CC(C)C(=O)Nc1ccc2c(c1)C(=O)N(CCC(=O)O)C2=O
inactive: growth inhibition [1] -4.82% | growth inhibition [2] -16.1% | viability increase [3] 0.2% | viability [4] 106% | viability [5] 100% | inhibition [6] 2.14% | RAM network inhibition [7] -0.51%

CC12CCC(C(=O)Nc3ccccc3N3CCOCC3)(CC1=O)C2(C)C (configuration not stated)
inactive: growth inhibition [1] -9.71% | growth inhibition [2] -14.9% | viability increase [3] -2.5% | viability [4] 90.3% | viability [5] 94.8% | inhibition [6] 0.715% | RAM network inhibition [7] 6.03%

COc1ccc2oc(C(=O)C3CC3)c(NC(=O)CCCN3C(=O)c4ccccc4C3=O)c2c1
inactive: growth inhibition [1] 2.6% | growth inhibition [2] 6.11% | viability increase [3] -3.63% | viability [4] 102% | viability [5] 93.6% | inhibition [6] 0.995% | RAM network inhibition [7] 3.53%

COc1cccc(-c2nc(CS(=O)CC(=O)NC3CC3)c(C)o2)c1 (configuration not stated)
inactive: growth inhibition [1] 1.62% | growth inhibition [2] 14.2% | viability increase [3] -2.91% | viability [4] 101% | viability [5] 101% | inhibition [6] 0.52% | RAM network inhibition [7] 0.14%

CC1CCC(NC(=O)CC2Oc3ccccc3NC2=O)CC1 (configuration not stated)
inactive: growth inhibition [1] 6.36% | growth inhibition [2] 2.4% | viability increase [3] -0.98% | viability [4] 98.8% | viability [5] 97.8% | inhibition [6] 2.69% | RAM network inhibition [7] 5.77%

COc1ccc(C(=O)Nc2cc3c(cc2C#N)OCO3)cc1S(=O)(=O)N1CCN(C)CC1
inactive: growth inhibition [1] -18.3% | growth inhibition [2] -21.2% | viability increase [3] 1.53% | viability [4] 100% | viability [5] 101% | inhibition [6] 0.975% | RAM network inhibition [7] 5.27%

CCCc1cc(=O)oc2cc3occ(C)c3cc12
inactive: growth inhibition [1] -10.3% | growth inhibition [2] 2.5% | viability increase [3] -2.52% | viability [4] 93.6% | viability [5] 97.6% | inhibition [6] 1.23% | RAM network inhibition [7] 4.79%

CC(=O)c1cccc(NC(=O)c2cc(C)no2)c1
inactive: growth inhibition [1] -4.53% | growth inhibition [2] -12.4% | viability increase [3] -1.41% | viability [4] 98.9% | viability [5] 92.5% | inhibition [6] 1.26% | RAM network inhibition [7] -1.99%

CC(Cc1ccccc1)N/C=C1/CC(=O)NC1=O (configuration not stated)
inactive: growth inhibition [1] -8.61% | growth inhibition [2] 0.51% | viability increase [3] -1.53% | viability [4] 97% | viability [5] 97% | inhibition [6] 1.42% | RAM network inhibition [7] 2.56%

Cc1cc(C)nc(SCSc2nc(C)cc(C)n2)n1
inactive: growth inhibition [1] 0.095% | growth inhibition [2] 5.64% | viability increase [3] -2.17% | viability [4] 104% | viability [5] 103% | inhibition [6] 1.23% | RAM network inhibition [7] 5.29%

CN(CCCC(=O)Nc1nccs1)S(=O)(=O)c1ccc(Cl)cc1
inactive: growth inhibition [1] -0.375% | growth inhibition [2] 0.355% | viability increase [3] -1.24% | viability [4] 110% | viability [5] 97.7% | inhibition [6] 1.51% | RAM network inhibition [7] 0.41%

CCC(C)NC(=O)CN(c1ccc2c(c1)OCO2)S(=O)(=O)c1c(C)n[nH]c1C (configuration not stated)
inactive: growth inhibition [1] -12.1% | growth inhibition [2] -7.16% | viability increase [3] -1.79% | viability [4] 107% | viability [5] 99.4% | inhibition [6] 1.34% | RAM network inhibition [7] 2.93%

COc1ccc(-n2c(Cn3c(=O)sc4ccccc43)nnc2SCC(=O)N2CCCCC2)cc1
inactive: growth inhibition [1] 3.02% | growth inhibition [2] 19.9% | viability increase [3] -0.89% | viability [4] 99.6% | viability [5] 96.5% | inhibition [6] 0.19% | RAM network inhibition [7] 6.13%

Cc1sc2ncnc(SCC(=O)c3cccs3)c2c1C
inactive: growth inhibition [1] 6.02% | growth inhibition [2] 10.6% | viability increase [3] -1.23% | viability [4] 100% | viability [5] 94.3% | inhibition [6] 0.73% | RAM network inhibition [7] 3.92%

Cc1c(C(=O)OCC2CCCO2)[nH]c2c1C(=O)CC(c1ccc(N(C)C)cc1)C2 (configuration not stated)
inactive: growth inhibition [1] -4.14% | growth inhibition [2] 3.2% | viability increase [3] -0.25% | viability [4] 67.7% | viability [5] 71.5% | inhibition [6] 1.09% | RAM network inhibition [7] 6.62%

Cc1cc(NC(=O)CSc2nnc(C)c(=O)[nH]2)no1
inactive: growth inhibition [1] -0.975% | growth inhibition [2] 1.15% | viability increase [3] 0.9% | viability [4] 112% | viability [5] 101% | inhibition [6] 2.48% | RAM network inhibition [7] 1.75%

COC(=O)c1cn(NC(=O)c2ccncc2)c(=O)c2ccccc12
inactive: growth inhibition [1] -0.73% | growth inhibition [2] -19.7% | viability increase [3] -1.43% | viability [4] 98.3% | viability [5] 94.9% | inhibition [6] 0.87% | RAM network inhibition [7] 2.53%

CC1(C)CC(=O)C2=C(C1)Nc1ccccc1NC2c1ccccn1 (configuration not stated)
inactive: growth inhibition [1] 11.4% | growth inhibition [2] 3.1% | viability increase [3] -3.1% | viability [4] 100% | viability [5] 95.4% | inhibition [6] 0.245% | RAM network inhibition [7] 3.12%

O=c1c2[nH]c3ccc(F)cc3c2ncn1CCN1CCN(Cc2ccccc2)CC1
inactive: growth inhibition [1] -2.19% | growth inhibition [2] 1.39% | viability increase [3] -3.25% | viability [4] 86.3% | viability [5] 80.3% | inhibition [6] 1.52% | RAM network inhibition [7] 1.11%

Cc1cc(Nc2ccc(F)cc2F)n2nc(C)nc2n1
inactive: growth inhibition [1] -20.2% | growth inhibition [2] -3.57% | viability increase [3] -1.98% | viability [4] 104% | viability [5] 98.5% | inhibition [6] 0.33% | RAM network inhibition [7] 2.94%
